Experimental data reported in ChEMBL document CHEMBL1131429, “Nitrogen-carbon-linked (azolylphenyl)oxazolidinones with potent antibacterial activity against the fastidious gram-negative organisms Haemophilus influenzae and Moraxella catarrhalis” (J Med Chem, 1998).
Converted amounts (≈) assume the structure as drawn.

Key:
Haemophilus influenzae = assay: The compound was evaluated for its anti-bacterial activity against Haemophilus influenzae UC 30063; format: functional
Procedure, shortened: (§1)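 MICs were determined by standard agar dilution against a panel of Gram-positive and Gram-negative isolates.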

Moraxella catarrhalis = assay: The compound was evaluated for its anti-bacterial activity against Moraxella catarrhalis UC 30610; format: functional; procedure, shortened: as §1
Streptococcus pneumoniae [1] = assay: The compound was evaluated for its anti-bacterial activity against Streptococcus pneumoniae UC 9912; format: functional; procedure, shortened: as §1
Staphylococcus aureus [2] = assay: The compound was evaluated for its anti-bacterial activity against methicillin resistant Staphylococcus aureus; format: functional
Procedure, shortened: (§2)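 MIC determined in vitro by standard agar dilution against bacterial isolates.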

[3] = tested on: Staphylococcus epidermidis; assay: The compound was evaluated for its anti-bacterial activity against methicillin resistant Staphylococcus epidermidis; format: functional; procedure, shortened: as §2
Enterococcus faecalis = assay: The compound was evaluated for its anti-bacterial activity against Enterococcus faecalis UC 9217; format: functional; procedure, shortened: as §1
Staphylococcus aureus [4] = assay: The compound was evaluated for its anti-bacterial activity against methicillin susceptible Staphylococcus aureus; format: functional; procedure, shortened: as §2
[5] = Steady-state volume distribution was evaluated in male Dawley rats at a dose of 10 mg/kg when taken intravenously; format: ADME, organism-based; design: dose 10 mg/kg, route intravenous; details: Sprague-Dawley, rat, in vivo, iv, read-out: Vss
Rattus norvegicus [6] = assay: tmax was evaluated in male Dawley rats at a dose of 25 mg/kg when taken perorally; format: functional, organism-based; design: dose 25 mg/kg
Rattus norvegicus [7] = assay: Dawley rats at a dose of 10 mg/kg when taken intravenously; format: functional; details: route intravenous
[8] = Cmax was evaluated in male Dawley rats at a dose of 25 mg/kg when taken perorally; format: ADME, organism-based; design: dose 25 mg/kg, route oral; details: Sprague-Dawley, rat, in vivo, po
Staphylococcus aureus [9] = assay: The compound was evaluated for its control effective dose against Staphylococcus aureus UC 9213; format: functional
Staphylococcus aureus [10] = assay: The compound was evaluated for its effective dose against Staphylococcus aureus UC 9213; format: functional
Rattus norvegicus [11] = assay: Dawley rats 9.9 mg/kg when taken intravenously; format: functional; details: route intravenous
Procedure, shortened: (§3)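 Single intravenous or oral doses were given to male Sprague-Dawley rats (n = 3), with plasma sampled to give Cmax and tmax. Vss was calculated as dose·AUMC/AUC², clearance as dose/AUC, and F as (AUC/dose)po/(AUC/dose)iv × 100, assuming linear PK. t1/2β is the harmonic mean terminal half-life. The oral entries show the iv half-life because the po half-life was not calculable.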

Rattus norvegicus [12] = assay: Dawley rats at a dose of 42.9 mg/kg when taken peroral; format: functional; details: route oral; procedure, shortened: as §3
[13] = Cmax was evaluated in male Dawley rats at a dose of 42.9 mg/kg when taken perorally; format: ADME, organism-based; design: dose 42.9 mg/kg, route oral; details: Sprague-Dawley, rat, in vivo, po; procedure, shortened: as §3
Rattus norvegicus [14] = assay: tmax was evaluated in male Dawley rats at a dose of 42.9 mg/kg when taken perorally; format: functional, organism-based; design: dose 42.9 mg/kg; procedure, shortened: as §3
[15] = terminal disposition half-life was evaluated in male Dawley rats at a dose of 42.9 mg/kg when taken peroral; format: ADME, organism-based; design: dose 42.9 mg/kg, route oral; details: Sprague-Dawley, rat, in vivo, po; procedure, shortened: as §3
Streptococcus pneumoniae [16] = assay: The compound was evaluated for its control effective dose against Streptococcus pneumoniea UC 15087; format: functional
[17] = terminal disposition half-life was evaluated in male Dawley rats at 9.9 mg/kg when taken intravenously; format: ADME, organism-based; design: dose 9.9 mg/kg, route intravenous; details: Sprague-Dawley, rat, in vivo, iv; procedure, shortened: as §3
Streptococcus pneumoniae [18] = assay: The compound was evaluated for its effective dose against Streptococcus pneumoniea UC 15087; format: functional
[19] = Cmax was evaluated in male Dawley rats at a dose of 9.9 mg/kg when taken intravenously; format: ADME, organism-based; design: dose 9.9 mg/kg, route intravenous; details: Sprague-Dawley, rat, in vivo, iv; procedure, shortened: as §3
[20] = steady-state volume of distribution was evaluated in male Dawley rats; format: ADME, organism-based; details: Sprague-Dawley, rat, in vivo, read-out: Vss; procedure, shortened: as §3
[21] = Absolute oral bioavailability was evaluated n male Dawley rats at a dose of 42.9 mg/kg when taken peroral; format: ADME, organism-based; details: Sprague-Dawley, rat, in vivo; procedure, shortened: as §3
[22] = Cmax was evaluated in male Dawley rats at a dose of 9.0 mg/kg when taken intravenously; format: ADME, organism-based; design: dose 9 mg/kg, route intravenous; details: Sprague-Dawley, rat, in vivo, iv; procedure, shortened: as §3
[23] = terminal disposition half-life was evaluated in male Dawley rats at a dose of 46.8 mg/kg when taken peroral; format: ADME, organism-based; design: dose 46.8 mg/kg, route oral; details: Sprague-Dawley, rat, in vivo, po; procedure, shortened: as §3
[24] = Steady-state volume of distribution was evaluated in male Dawley rats at a dose of 9.0 mg/kg when taken intravenously; format: ADME, organism-based; design: dose 9 mg/kg, route intravenous; details: Sprague-Dawley, rat, in vivo, iv, read-out: Vss; procedure, shortened: as §3
[25] = Absolute oral bioavailability was evaluated n male Dawley rats at a dose of 46.8 mg/kg when taken peroral; format: ADME, organism-based; details: Sprague-Dawley, rat, in vivo; procedure, shortened: as §3
Rattus norvegicus [26] = assay: Dawley rats at a dose of 46.8 mg/kg when taken peroral; format: functional; details: route oral; procedure, shortened: as §3
[27] = tmax was evaluated in male Dawley rats at a dose of 46.8 mg/kg when taken perorally; format: ADME, organism-based; design: dose 46.8 mg/kg, route oral; details: Sprague-Dawley, rat, in vivo, po; procedure, shortened: as §3
[28] = terminal disposition half-life was evaluated in male Dawley rats at a dose of 9.0 mg/kg when taken intravenously; format: ADME, organism-based; design: dose 9 mg/kg, route intravenous; details: Sprague-Dawley, rat, in vivo, iv; procedure, shortened: as §3
[29] = Cmax was evaluated in male Dawley rats at a dose of 46.8 mg/kg when taken perorally; format: ADME, organism-based; design: dose 46.8 mg/kg, route oral; details: Sprague-Dawley, rat, in vivo, po; procedure, shortened: as §3
Rattus norvegicus [30] = assay: Dawley rats at a dose of 9.0 mg/kg when taken intravenously; format: functional; details: route intravenous; procedure, shortened: as §3

Row | Structure (SMILES) | MIC (Haemophilus influenzae) | MIC (Moraxella catarrhalis) | MIC (Streptococcus pneumoniae [1]) | MIC (Staphylococcus aureus [2]) | MIC [3] | MIC (Enterococcus faecalis) | MIC (Staphylococcus aureus [4]) | ED50 (Staphylococcus aureus [9]) | ED50 (Staphylococcus aureus [10]) | other results
1 | CN[C@H](CC(C)C)C(=O)N[C@H]1C(=O)N[C@@H](CC(N)=O)C(=O)N[C@H]2C(=O)N[C@H]3C(=O)N[C@H](C(=O)N[C@H](C(=O)O)c4cc(O)cc(O)c4-c4cc3ccc4O)[C@H](O)c3ccc(c(Cl)c3)Oc3cc2cc(c3O[C@@H]2O[C@H](CO)[C@@H](O)[C@H](O)[C@H]2O[C@H]2C[C@](C)(N)[C@H](O)[C@H](C)O2)Oc2ccc(cc2Cl)[C@H]1O [VANCOMYCIN] | > 32 µg/mL | > 32 µg/mL | 0.5 µg/mL (≈ 0.345 µM) |  |  |  |  |  |  | 
2 | CC(=O)NC[C@H]1CN(c2ccc(N3CCN(C(=O)CO)CC3)c(F)c2)C(=O)O1 [EPEREZOLID] | 16 µg/mL (≈ 40.6 µM) | 8 µg/mL (≈ 20.3 µM) | 0.5 µg/mL (≈ 1.27 µM) | 1 µg/mL (≈ 2.54 µM) | 0.5 µg/mL (≈ 1.27 µM) | 2 µg/mL (≈ 5.07 µM) | 4 µg/mL (≈ 10.1 µM) |  |  | 
3 | CC(=O)NC[C@H]1CN(c2ccc(N3CCOCC3)c(F)c2)C(=O)O1 [LINEZOLID] | 16 µg/mL (≈ 47.4 µM) | 8 µg/mL (≈ 23.7 µM) |  |  | 1 µg/mL (≈ 2.96 µM) |  |  |  |  | Vd [5]: 0.72 L/kg; Tmax (Rattus norvegicus [6]): 0.3 h; CL/F (Rattus norvegicus [7]): 10.5 mL/min/kg; Cmax [8]: 15.8 µM
4 | CC(=O)NC[C@H]1CN(c2ccc(-n3ccc(/C=N\O)c3)c(F)c2)C(=O)O1 | 4 µg/mL (≈ 11.1 µM) | 1 µg/mL (≈ 2.78 µM) | < 0.125 µg/mL | 0.5 µg/mL (≈ 1.39 µM) | 0.25 µg/mL (≈ 0.694 µM) | 0.5 µg/mL (≈ 1.39 µM) | 1 µg/mL (≈ 2.78 µM) | 2.6 mg/kg/day | 5.5 mg/kg/day | 
5 | CC(=O)NC[C@H]1CN(c2ccc(-n3ccc(C#N)c3)c(F)c2)C(=O)O1 | 4 µg/mL (≈ 11.7 µM) | 1 µg/mL (≈ 2.92 µM) | < 0.125 µg/mL | 0.25 µg/mL (≈ 0.73 µM) | < 0.125 µg/mL | 0.25 µg/mL (≈ 0.73 µM) | 0.5 µg/mL (≈ 1.46 µM) | 4 mg/kg/day | 1.9 mg/kg/day | CL/F (Rattus norvegicus [11]): 1.18 mL/min/kg; CL/F (Rattus norvegicus [12]): 1.43 mL/min/kg; Cmax [13]: 31 µM; Tmax (Rattus norvegicus [14]): 10 h; half-life [15]: 5.14 h; ED50 (Streptococcus pneumoniae [16]): 1.4 mg/kg/day; half-life [17]: 5.15 h; ED50 (Streptococcus pneumoniae [18]): 0.6 mg/kg/day; Cmax [19]: 26.1 µM; Vd [20]: 0.52 L/kg; bioavailability [21]: 92%
6 | CC(=O)NC[C@H]1CN(c2ccc(-n3cc(C#N)cn3)c(F)c2)C(=O)O1 | 4 µg/mL (≈ 11.7 µM) | 2 µg/mL (≈ 5.83 µM) | < 0.125 µg/mL | 0.5 µg/mL (≈ 1.46 µM) | < 0.125 µg/mL | 0.5 µg/mL (≈ 1.46 µM) | 0.5 µg/mL (≈ 1.46 µM) | 3.3 mg/kg/day | 1.2 mg/kg/day | Cmax [22]: 29.2 µM; half-life [23]: 5.35 h; Vd [24]: 0.43 L/kg; bioavailability [25]: 80%; CL/F (Rattus norvegicus [26]): 1.25 mL/min/kg; Tmax [27]: 4 h; ED50 (Streptococcus pneumoniae [16]): 3.2 mg/kg/day; half-life [28]: 5.35 h; Cmax [29]: 29.4 µM; ED50 (Streptococcus pneumoniae [18]): 0.35 mg/kg/day; CL/F (Rattus norvegicus [30]): 1.04 mL/min/kg
7 | CCOC(=O)c1cnn(-c2ccc(N3C[C@H](CNC(C)=O)OC3=O)cc2F)c1 | > 16 µg/mL | > 16 µg/mL | 1 µg/mL (≈ 2.56 µM) | 4 µg/mL (≈ 10.2 µM) | 2 µg/mL (≈ 5.12 µM) | 4 µg/mL (≈ 10.2 µM) | 4 µg/mL (≈ 10.2 µM) |  |  | 
8 | CC(=O)NC[C@H]1CN(c2ccc(-n3ccc(C=O)c3)c(F)c2)C(=O)O1 | 2 µg/mL (≈ 5.79 µM) | 1 µg/mL (≈ 2.9 µM) | < 0.125 µg/mL | 0.25 µg/mL (≈ 0.724 µM) | < 0.125 µg/mL | 0.25 µg/mL (≈ 0.724 µM) | 0.25 µg/mL (≈ 0.724 µM) | 1.7 mg/kg/day | >20 mg/kg/day | 
9 | CC(=O)NC[C@H]1CN(c2ccc(-n3cc(C(N)=O)cn3)c(F)c2)C(=O)O1 | > 16 µg/mL | > 16 µg/mL | 0.5 µg/mL (≈ 1.38 µM) |  | 4 µg/mL (≈ 11.1 µM) | > 16 µg/mL | > 16 µg/mL |  |  | 
